Test results: ChEMBL document CHEMBL1146325, “Synthesis and antibacterial activities of new quinolone derivatives utilizing 1-azabicyclo[1.1.0]butane” (2007)
Converted amounts (≈) assume the structure as drawn.

Tests used:
Assay type in all cases: functional
Staphylococcus aureus [1] = experiment: Antibacterial activity against quinoline-susceptible methicillin-resistant Staphylococcus aureus by agar dilution method
Summary of the method: (§1)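 Read-out is the minimum inhibitory concentration (MIC), found by a conventional agar dilution procedure.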

Staphylococcus aureus [2] = experiment: Antibacterial activity against quinoline-intermediate methicillin-resistant Staphylococcus aureus by agar dilution method; summary of the method: as §1
Staphylococcus aureus [3] = experiment: Antibacterial activity against quinoline-resistant methicillin-resistant Staphylococcus aureus by agar dilution method; summary of the method: as §1
Enterococcus faecalis = experiment: Antibacterial activity against Enterococcus faecalis by agar dilution method
Summary of the method: (§2)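 Read-out is the minimum inhibitory concentration (MIC), determined by a conventional agar dilution procedure against a panel of Gram-positive and Gram-negative bacteria.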

Streptococcus pneumoniae = experiment: Antibacterial activity against Streptococcus pneumoniae by agar dilution method; summary of the method: as §2
Moraxella catarrhalis = experiment: Antibacterial activity against Moraxella catarrhalis by agar dilution method; summary of the method: as §2
Haemophilus influenzae = experiment: Antibacterial activity against Haemophilus influenzae by agar dilution method; summary of the method: as §2
Escherichia coli [4] = experiment: Antibacterial activity against Escherichia coli without AcrAB efflux system by agar dilution method
Escherichia coli [5] = experiment: Antibacterial activity against Escherichia coli with AcrAB efflux system by agar dilution method
Pseudomonas aeruginosa = experiment: Antibacterial activity against Pseudomonas aeruginosa by agar dilution method; summary of the method: as §2

SMILES	MIC (Staphylococcus aureus [1]) [µg/mL]	MIC (Staphylococcus aureus [2]) [µg/mL]	MIC (Staphylococcus aureus [3]) [µg/mL]	MIC (Enterococcus faecalis) [µg/mL]	MIC (Streptococcus pneumoniae) [µg/mL]	MIC (Moraxella catarrhalis) [µg/mL]	MIC (Haemophilus influenzae) [µg/mL]	MIC (Escherichia coli [4]) [µg/mL]	MIC (Escherichia coli [5]) [µg/mL]	MIC (Pseudomonas aeruginosa) [µg/mL]
Cc1ccc(SC2CN(c3c(F)cc4c(=O)c(C(=O)O)cn(C5CC5)c4c3F)C2)cc1	2 (≈ 4.52 µM)	32 (≈ 72.3 µM)	> 32	16 (≈ 36.2 µM)	32 (≈ 72.3 µM)	2 (≈ 4.52 µM)	0.25 (≈ 0.565 µM)	32 (≈ 72.3 µM)	32 (≈ 72.3 µM)	> 32
O=C(O)c1cn(C2CC2)c2c(F)c(N3CC(Nc4ccc(Cl)cc4)C3)c(F)cc2c1=O	0.063 (≈ 0.141 µM)	1 (≈ 2.24 µM)	16 (≈ 35.9 µM)	1 (≈ 2.24 µM)	0.5 (≈ 1.12 µM)	0.063 (≈ 0.141 µM)	≤ 0.008	0.125 (≈ 0.28 µM)	1 (≈ 2.24 µM)	> 16
O=C(O)c1cn(C2CC2)c2c(F)c(N3CC(Sc4nc5ccccc5s4)C3)c(F)cc2c1=O	1 (≈ 2.06 µM)	4 (≈ 8.24 µM)	32 (≈ 65.9 µM)	4 (≈ 8.24 µM)	4 (≈ 8.24 µM)	0.5 (≈ 1.03 µM)	0.5 (≈ 1.03 µM)	8 (≈ 16.5 µM)	8 (≈ 16.5 µM)	> 32
Cn1nnnc1SC1CN(c2c(F)cc3c(=O)c(C(=O)O)cn(C4CC4)c3c2F)C1	0.125 (≈ 0.288 µM)	2 (≈ 4.6 µM)	> 32	1 (≈ 2.3 µM)	2 (≈ 4.6 µM)	0.063 (≈ 0.145 µM)	< 0.008	0.125 (≈ 0.288 µM)	1 (≈ 2.3 µM)	8 (≈ 18.4 µM)
CCOC(=O)c1ccc(NC2CN(c3c(F)cc4c(=O)c(C(=O)O)cn(C5CC5)c4c3F)C2)cc1	0.031 (≈ 0.0641 µM)	1 (≈ 2.07 µM)	> 16	2 (≈ 4.14 µM)	0.125 (≈ 0.259 µM)	0.125 (≈ 0.259 µM)	≤ 0.008	0.25 (≈ 0.517 µM)	2 (≈ 4.14 µM)	> 16
O=C(O)c1cn(C2CC2)c2c(F)c(N3CC(Sc4nc5ccccc5o4)C3)c(F)cc2c1=O	1 (≈ 2.13 µM)	2 (≈ 4.26 µM)	32 (≈ 68.2 µM)	2 (≈ 4.26 µM)	2 (≈ 4.26 µM)	0.5 (≈ 1.07 µM)	0.5 (≈ 1.07 µM)	8 (≈ 17 µM)	8 (≈ 17 µM)	> 32
COc1ccc(NC2CN(c3c(F)cc4c(=O)c(C(=O)O)cn(C5CC5)c4c3F)C2)cc1	0.031 (≈ 0.0702 µM)	0.25 (≈ 0.566 µM)	16 (≈ 36.2 µM)	0.25 (≈ 0.566 µM)	0.063 (≈ 0.143 µM)	0.031 (≈ 0.0702 µM)	≤ 0.008	0.031 (≈ 0.0702 µM)	0.25 (≈ 0.566 µM)	4 (≈ 9.06 µM)
Cn1nnnc1Sc1c(F)cc2c(=O)c(C(=O)O)cn(C3CC3)c2c1F	16 (≈ 42.2 µM)	> 16	> 16	> 16	> 16	4 (≈ 10.5 µM)	0.125 (≈ 0.33 µM)	1 (≈ 2.64 µM)	16 (≈ 42.2 µM)	> 16
COc1c(N2CCNC(C)C2)c(F)cc2c(=O)c(C(=O)O)cn(C3CC3)c12 (stereo not given) [GATIFLOXACIN]	0.25 (≈ 0.666 µM)	2 (≈ 5.33 µM)	> 128	1 (≈ 2.66 µM)	0.5 (≈ 1.33 µM)	0.063 (≈ 0.168 µM)	≤ 0.008	0.063 (≈ 0.168 µM)	0.063 (≈ 0.168 µM)	1 (≈ 2.66 µM)
O=C(O)c1cn(C2CC2)c2c(F)c(N3CC(Sc4ncccn4)C3)c(F)cc2c1=O	0.063 (≈ 0.146 µM)	1 (≈ 2.32 µM)	32 (≈ 74.3 µM)	0.25 (≈ 0.581 µM)	1 (≈ 2.32 µM)	0.063 (≈ 0.146 µM)	≤ 0.008	1 (≈ 2.32 µM)	1 (≈ 2.32 µM)	8 (≈ 18.6 µM)
Cn1cnnc1SC1CN(c2c(F)cc3c(=O)c(C(=O)O)cn(C4CC4)c3c2F)C1	0.25 (≈ 0.577 µM)	4 (≈ 9.23 µM)	> 16	1 (≈ 2.31 µM)	2 (≈ 4.61 µM)	0.123 (≈ 0.284 µM)	≤ 0.008	0.25 (≈ 0.577 µM)	1 (≈ 2.31 µM)	8 (≈ 18.5 µM)
O=C(O)c1cn(C2CC2)c2c(F)c(N3CC(Nc4ccccc4)C3)c(F)cc2c1=O	0.016 (≈ 0.0389 µM)	0.5 (≈ 1.22 µM)	32 (≈ 77.8 µM)	0.25 (≈ 0.608 µM)	0.25 (≈ 0.608 µM)	0.016 (≈ 0.0389 µM)	≤ 0.008	0.031 (≈ 0.0754 µM)	0.25 (≈ 0.608 µM)	4 (≈ 9.72 µM)
O=C(O)c1cn(C2CC2)c2cc(N3CCNCC3)c(F)cc2c1=O [CIPROFLOXACIN]	1 (≈ 3.02 µM)		> 64	2 (≈ 6.04 µM)	4 (≈ 12.1 µM)	0.063 (≈ 0.19 µM)	≤ 0.008	≤ 0.008	≤ 0.008	
O=C(O)c1cn(C2CC2)c2c(F)c(N3CC(N(Cc4ccccc4)Cc4ccccc4)C3)c(F)cc2c1=O	> 64	> 64	> 64	> 64	> 64	> 64	8 (≈ 15.5 µM)	64 (≈ 124 µM)	> 64	> 64
C[C@H]1COc2c(N3CCN(C)CC3)c(F)cc3c(=O)c(C(=O)O)cn1c23.C[C@H]1COc2c(N3CCN(C)CC3)c(F)cc3c(=O)c(C(=O)O)cn1c23.O [LEVOFLOXACIN]	0.5	4	> 128	2		0.063	≤ 0.008			0.5
Cc1ccc(NC2CN(c3c(F)cc4c(=O)c(C(=O)O)cn(C5CC5)c4c3F)C2)cc1	0.031 (≈ 0.0729 µM)	0.5 (≈ 1.18 µM)	16 (≈ 37.6 µM)	0.5 (≈ 1.18 µM)	0.5 (≈ 1.18 µM)	0.031 (≈ 0.0729 µM)	≤ 0.008	0.063 (≈ 0.148 µM)	0.5 (≈ 1.18 µM)	16 (≈ 37.6 µM)
